Screening results deposited in PubChem by The Scripps Research Institute Molecular Screening Center.
In the library only some 3.5% were active in any assay of this set; here they are far more common.
TCR CD3 inh: blocks the human TCR-CD3 interaction | inhibition, % at 9.4 µM | TAMRA-labeled TCR probe fluorescence, biochemical | AID 651800 | actives 0.37% (n = 360,000);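 note: recombinant mutant TCR 2C K166C tagged with TAMRA read by polarization; 0% = receptor in buffer alone and 100% = receptor with positive control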
rCAG RNA binder: r(CAG) repeat RNA binding; TO-PRO-1 dye displacement fluorescence; inhibition, % at 3 µM; actives 1.3% (n = 370,000); AID 651821;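 active = inhibition above the plate cutoff, the mean of all test compounds on that plate plus 3 SD, cut at about 35% in these data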;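 note: 0% = DMSO alone and 100% = 100 µM mitoxantrone as full dye displacement; higher means more dye released from RNA so lower well fluorescence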
mABHD4 FP: ABHD4 (mouse) inhibition, primary FP screen. Q8VD66. purified mABHD4, FP-Rh probe fluorescence polarization. inhibition, % at 8.92 µM. actives 0.54% (n = 370,000). AID 720543;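 active = inhibition exceeding the mean over every tested compound plus 3 SD, cut at about 30% in these data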;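 note: 0% = plate median of compound wells and 100% = S159A mutant with DMSO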
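Test system: mABHD4 protein; Read-out basis: % inhibition; Incubation: 45 min + 60 min at 25 °C; Repeats: single replicate; Technique: fluorescence polarization with parallel and perpendicular emission, 525/598 nm; Compound: 8.92 µM, single dose; Benchmarks: full inhibition S159A mutant plus DMSO, zero as sample-well median.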
SIAE inh: blocks human sialic acid acetylesterase; Q9HAT2; SIAE FP-Rh probe binding, fluorescence polarization; inhibition, % at 9.66 µM; actives 0.69% (n = 370,000);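 active = inhibition above a cutoff: mean of compounds within the control limits plus 3 SD of those, cut at about 17% in these data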;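 note: 0% = plate median of compound wells and 100% = probe without SIAE protein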
Target sequence (Q9HAT2 whole entry, looked up): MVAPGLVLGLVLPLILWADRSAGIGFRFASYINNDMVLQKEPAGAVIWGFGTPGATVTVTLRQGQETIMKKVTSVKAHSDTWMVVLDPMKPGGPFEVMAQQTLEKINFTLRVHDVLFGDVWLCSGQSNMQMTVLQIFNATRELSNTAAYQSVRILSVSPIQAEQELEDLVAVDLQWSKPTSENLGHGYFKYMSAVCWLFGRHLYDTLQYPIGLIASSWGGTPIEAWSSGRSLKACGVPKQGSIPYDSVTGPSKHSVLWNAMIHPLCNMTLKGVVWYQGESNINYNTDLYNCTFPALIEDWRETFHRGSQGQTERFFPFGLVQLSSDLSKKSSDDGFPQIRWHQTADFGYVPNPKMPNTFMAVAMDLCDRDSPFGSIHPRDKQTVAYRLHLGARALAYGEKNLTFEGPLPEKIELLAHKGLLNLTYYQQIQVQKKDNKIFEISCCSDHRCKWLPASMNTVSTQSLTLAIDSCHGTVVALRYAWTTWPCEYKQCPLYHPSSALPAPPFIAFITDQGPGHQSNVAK
PRMT1 inh: inhibitors of human PRMT1. actives 1.3% (n = 370,000). inhibition, % at 2.79 µM. Q99873. recombinant PRMT1, activity-based probe fluorescence polarization. AID 652257;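 active = inhibition above about 21% made by adding two undisclosed values, limit read from the data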
HTRA1 inh: blocks human HTRA1 serine peptidase; recombinant HTRA1, FP-rhodamine activity-based probe, fluorescence polarization; inhibition, % at 5.96 µM; actives 0.5% (n = 340,000); in the data active = inhibition above about 36%;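 note: 0% = enzyme with DMSO and 100% = wells lacking enzyme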
HTRA1 conf: HTRA1 (human) inhibition, confirmation; shares compounds with HTRA1 inh; recombinant HTRA1, FP-rhodamine activity-based probe, fluorescence polarization; inhibition, % at 5.96 µM; actives 66% (n = 1,600); AID 540248;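 active = mean inhibition over three repeats above a set limit taken from the earlier primary screen, cut at about 37% in these data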;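 note: 0% = HTRA1 with DMSO and 100% = wells lacking HTRA1; inhibitors block probe binding so polarization drops and inhibition rises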
BSA TAMRA ctr: interferes with TAMRA-BSA probe, flagging TCR-CD3 hits; shares compounds with TCR CD3 inh; TAMRA-labeled BSA probe fluorescence counterscreen; inhibition, % at 9.4 µM; actives 10% (n = 1,200); AID 652035; in the data active = inhibition above about 23%;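 note: 0% = buffer low control and 100% = reference high control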
TCR-CD3 inh conf: TCR-CD3 interaction inhibition, confirmation; shares compounds with TCR CD3 inh; TAMRA-labeled TCR probe fluorescence binding assay; inhibition, % at 9.4 µM; actives 48% (n = 1,200)
rCAG binder conf: r(CAG) RNA repeat binding, confirmation. shares compounds with rCAG RNA binder. TO-PRO-1 dye displacement fluorescence. inhibition, % at 3 µM. actives 70% (n = 4,300);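 active = inhibition above a per-plate cutoff, the mean inhibition of sample wells plus 3 SD, cut at about 35% in these data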;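 note: loss of TO-PRO-1 fluorescence as compound displaces dye from 1x1 AA loop RNA; 0% = DMSO only wells and 100% = 100 µM mitoxantrone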
DNA CAG counter: counter-screen for rCAG RNA binders: DNA CAG dye complex inhibitors. inhibition, % at 3 µM. d(CAG) DNA oligo TO-PRO-1 dye displacement, fluorescence. shares compounds with rCAG RNA binder. AID 652068. actives 94% (n = 4,300);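 active = inhibition above its plate's cutoff, the mean test-well inhibition plus 3 SD, cut at about 4.8% in these data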;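 note: 0% = DNA dye mix with DMSO and 100% = 100 µM mitoxantrone; hits displace the dye from DNA and so lower well fluorescence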
* = called active by the depositor; / = no result shown. Cut-off read from the data, not from the text of the source, unless noted: active = inhibition above about 19%; inactive = the rest.

SMILES	TCR CD3 inh	rCAG RNA binder	mABHD4 FP	SIAE inh	PRMT1 inh	HTRA1 inh	HTRA1 conf	BSA TAMRA ctr	TCR-CD3 inh conf	others
C#CC[N+](C)(C)CCCCCCCCCCCC	-6	6	11	-7	3	3	/	/	/
O=C(NCC(c1ccco1)N1CCCC1)c1ccc(S(=O)(=O)Nc2ccccc2Cl)cc1 (stereo not drawn)	-1	30	-2	-1	0	4	/	/	/
NNC(=O)c1oc2nc(-c3ccccc3)cc(-c3ccccc3)c2c1N	15	12	16	7	-2	47*	13	/	/
COc1cc(-c2nnc(SCc3cc(=O)oc4cc(O)c(O)cc34)o2)cc(OC)c1OC	28*	59*	33*	1	17	47*	35	-16	40*	rCAG binder conf=64*;DNA CAG counter=30*
O=C(NN=Cc1ccc(O)cc1)c1ccccc1NS(=O)(=O)c1cccs1	15	31	11	8	-2	0	/	/	/
Cc1c(C(=O)NNC(=O)c2ccccc2O)oc2ccc(Br)cc12	39*	40*	-8	-10	1	41*	69*	-14	24*	rCAG binder conf=39*;DNA CAG counter=21*
CCOC(=O)c1ccc(NC(=S)N2CCN(S(C)(=O)=O)CC2)cc1	6	1	2	2	-3	1	/	/	/
Cc1ccn2cc(-c3ccc(O)c(O)c3)nc2c1	34*	6	26	6	18	44*	65*	-9	26*
Oc1ccc(Br)cc1CNc1cccc2cccnc12	-5	9	21	13	-2	45*	8	/	/
O=C(NC(NC(=S)Nc1cccc(Cl)c1)C(Cl)(Cl)Cl)OCc1ccccc1 (stereo not drawn)	24*	9	-122	-19	1	-85	/	6	4
O=C(CCN1C(=O)/C(=C\c2ccccc2)SC1=S)NNC(=O)c1ccccc1O	40*	16	8	-1	6	56*	54*	-6	36*
Cc1ccc(CNc2ccc(O)cc2)cc1	27*	12	68*	48*	16	60*	27	-1	2
Cc1cc(/C=N/n2c(COc3ccccc3)nc3ccccc3c2=O)c(O)c([N+](=O)[O-])c1	39*	66*	16	24*	7	41*	54*	35*	56*	rCAG binder conf=63*;DNA CAG counter=27*
O=C(Cn1nc(-c2ccccc2)ccc1=O)NCCc1ccc(F)cc1	/	2	0	4	-4	/	/	/	/
Cc1ccc(C(=O)Nc2nnc(CC(=O)N/N=C/c3ccc(O)c(O)c3)s2)cc1	34*	16	14	4	-2	48*	64*	-18	68*
CCCCCC(=O)NC1CCCCN(Cc2ccccc2C)C1=O (stereo not drawn)	/	-2	-1	2	-6	/	/	/	/
Cc1cccc2sc(NNC(=O)c3ccc(S(=O)(=O)N4CCCC(C)C4)cc3)nc12 (stereo not drawn)	-3	53*	21	16	4	45*	41*	/	/	rCAG binder conf=45*;DNA CAG counter=19*
CC(C)(C)OC(=O)NC(Cc1ccccc1)C1CC(C#N)C(=O)O1 (stereo not drawn)	/	/	3	7	0	/	/	/	/
O=S1(=O)CC2c3ccccc3CN2CN1C1CCCC1 (stereo not drawn)	/	7	-42	-1	1	/	/	/	/
O=C(C=C(O)c1ccc(Cl)cc1)C(=O)NNC(=O)C(O)(c1ccccc1)c1ccccc1	7	71*	-8	-12	1	41*	36*	/	/	rCAG binder conf=36*;DNA CAG counter=12*
C=CCN1C(=O)[C@H](CC(=O)NCc2cccs2)[C@@]2(C(=O)OCC)CCCC=C12	/	2	2	-3	2	/	/	/	/
COc1ccc(-c2cc(=O)c3c(O)cc(O)cc3o2)cc1	-1	6	-1	-20	5	-9	/	/	/
Oc1ccc(N=Nc2c(O)ccc3ccccc23)cc1	-10	41*	19	13	4	63*	43*	/	/	rCAG binder conf=34;DNA CAG counter=17*
COc1cccc2c1C(=O)c1c(O)c3c(c(O)c1C2=O)C[C@@](O)(C(=O)CO)C[C@@H]3O[C@H]1C[C@H](N)[C@H](O)[C@H](C)O1	137*	10	52*	39*	129*	63*	67*	157*	127*
Cc1cccc2sc(NNC(=O)c3ccc(S(=O)(=O)N4CCc5ccccc5C4)cc3)nc12	5	54*	5	13	-5	45*	33	/	/	rCAG binder conf=59*;DNA CAG counter=30*
SMILES	TCR CD3 inh	rCAG RNA binder	mABHD4 FP	SIAE inh	PRMT1 inh	HTRA1 inh	HTRA1 conf	BSA TAMRA ctr	TCR-CD3 inh conf	others
COc1ccccc1NC(=O)OCCN1CCCC12CCC(c1ccccc1)CC2 (stereo not drawn)	/	/	0	1	7	/	/	/	/
O=C(O)CC(CCc1ccccc1)OC1OC(CO)C(O)C(O)C1O (stereo not drawn)	32*	34	0	-17	5	41*	41*	-11	30*
CCN(c1ccc(OC)cc1)S(=O)(=O)c1nnc(NC(=O)c2ccco2)s1	-2	20	7	2	9	-8	/	/	/
COc1ccc(S(=O)(=O)Nc2cc3c(C(C)=O)c(C)oc3c3ccccc23)cc1	11	4	-4	-4	-2	-8	/	/	/
CCOc1cccc(CNc2ccc(O)cc2)c1OCc1ccc(Cl)cc1Cl	27*	19	66*	32*	15	60*	29	3	0
Cc1cc(C)c2nc(NNC(=O)c3ccc(S(=O)(=O)N4CCCCC4)cc3)sc2c1	-3	55*	15	10	1	49*	24	/	/	rCAG binder conf=38*;DNA CAG counter=15*
Brc1ccc(C2Nc3cccc4cccc(c34)N2)cc1	-5	12	9	2	13	5	/	/	/
O=C(COc1ccc(F)cc1Cl)Nc1nnc(-c2ccc(F)c(F)c2)o1	/	/	-11	-3	-1	/	/	/	/
CC(C)[C@H](N)C(=O)N[C@@H](Cc1ccccc1)C(=O)N1CCC2CCN(S(=O)(=O)c3ccccc3)CC21 (stereo partly drawn)	/	4	5	2	3	/	/	/	/
CCCOc1ccc(N2C(=O)CC(NCc3ccncc3)C2=O)cc1 (stereo not drawn)	3	10	-7	1	1	1	/	/	/
COC(=O)[C@@H]1C[C@@]2(c3ccccc3)c3ccccc3N(S(=O)(=O)c3ccccc3)[C@H]2N1C(=O)CNC1CCCCC1	/	6	11	4	1	/	/	/	/
Cc1ccc(-n2c(C)cc(=O)cc2C)c(C)c1	4	2	-2	3	3	1	/	/	/
